ChEMBL document CHEMBL4689842, “EUbOPEN Chemogenomics Library wave 1” (2021)
Values joined by “and” are separate entries in the source; they are usually repeats but may differ in a detail not shown here. Identical values can stand only once.

System: HEK-293T
Assay: Multiplex assay against HEK293T;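 for Population Tubulin-Different-Phenotype (%): share of the cells with healthy nuclei that show this phenotype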
Type: toxicity, cell-based
Details: human, 1 µM, compound concentration 1 uM
In short: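 Hoechst33342, BioTracker Green Microtubule Cytoskeleton Dye, MitoTracker Red and Annexin V Alexa Fluor 680 were added to live cells at seeding, and imaging on a CQ1 microscope at 37°C and 5% CO2 followed compound addition. Gating by CellPathfinder machine learning separated cells into Hoechst high-intensity objects or normal cells, then normal cells into healthy, pyknosed or fragmented nuclei, then pyknosed cells into mitotic or apoptotic. Per cents of healthy-nucleus cells are reported for the tubulin, mitochondrial-mass and membrane-permeability phenotypes.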

## CC(C)C(=O)Nc1n[nH]c2cc(-c3cccc(NS(=O)(=O)C4CC4)c3)ccc12
12 h, replicate 1
  Population Apoptotic (%): 21%
  Population Fragmented Nuclei (%): 16% and 10%
  Population Healthy Nuclei (%): 61% and 63%
  Population Hoechst High Intensity Objects (%): 10% and 14%
  Population Membrane Permeable-Phenotype (%): 4%
  Population Mitochondria Different-Phenotype (%): 4% and 6%
  Population Mitotic Cells (%): 78%
  Population Normal (%): 89% and 85%
  Population Pyknosed Nuclei (%): 22% and 25%
  Population Tubulin-Different-Phenotype (%): 1% and 4%
  Total Cell Count: 541 and 686
12 h, replicate 2
  Population Apoptotic (%): 12% and 8%
  Population Fragmented Nuclei (%): 4% and 6%
  Population Healthy Nuclei (%): 85% and 89%
  Population Hoechst High Intensity Objects (%): 3% and 1%
  Population Membrane Permeable-Phenotype (%): 1%
  Population Mitochondria Different-Phenotype (%): 13% and 7%
  Population Mitotic Cells (%): 87% and 91%
  Population Normal (%): 96% and 98%
  Population Pyknosed Nuclei (%): 9% and 4%
  Population Tubulin-Different-Phenotype (%): 7%
  Total Cell Count: 1247 and 1614
24 h, replicate 1
  Population Apoptotic (%): 14% and 20%
  Population Fragmented Nuclei (%): 11%
  Population Healthy Nuclei (%): 80% and 75%
  Population Hoechst High Intensity Objects (%): 6% and 10%
  Population Membrane Permeable-Phenotype (%): 8% and 6%
  Population Mitochondria Different-Phenotype (%): 3% and 5%
  Population Mitotic Cells (%): 85% and 79%
  Population Normal (%): 93% and 89%
  Population Pyknosed Nuclei (%): 8% and 13%
  Population Tubulin-Different-Phenotype (%): 4% and 8%
  Total Cell Count: 620 and 701
24 h, replicate 2
  Population Apoptotic (%): 4% and 12%
  Population Fragmented Nuclei (%): 22% and 8%
  Population Healthy Nuclei (%): 76% and 86%
  Population Hoechst High Intensity Objects (%): 3% and 4%
  Population Membrane Permeable-Phenotype (%): 5% and 2%
  Population Mitochondria Different-Phenotype (%): 1% and 6%
  Population Mitotic Cells (%): 95% and 87%
  Population Normal (%): 96% and 95%
  Population Tubulin-Different-Phenotype (%): 15%
  Total Cell Count: 2835 and 1472

## Cn1cc(C2=C(c3cn(C4CCN(Cc5ccccn5)CC4)c4ccccc34)C(=O)NC2=O)c2ccccc21 [ENZASTAURIN]
12 h, replicate 1
  Population Apoptotic (%): 23% and 42%
  Population Fragmented Nuclei (%): 18% and 16%
  Population Healthy Nuclei (%): 49% and 29%
  Population Hoechst High Intensity Objects (%): 14% and 15%
  Population Membrane Permeable-Phenotype (%): 13% and 12%
  Population Mitotic Cells (%): 76% and 57%
  Population Normal (%): 85% and 84%
  Population Pyknosed Nuclei (%): 31% and 53%
  Total Cell Count: 539 and 569
12 h, replicate 2
  Population Apoptotic (%): 28% and 14%
  Population Fragmented Nuclei (%): 3% and 4%
  Population Healthy Nuclei (%): 77% and 86%
  Population Hoechst High Intensity Objects (%): 6% and 4%
  Population Membrane Permeable-Phenotype (%): 2% and 6%
  Population Mitochondria Different-Phenotype (%): 72% and 25%
  Population Mitotic Cells (%): 71% and 85%
  Population Normal (%): 93% and 95%
  Population Pyknosed Nuclei (%): 19% and 9%
  Population Tubulin-Different-Phenotype (%): 87% and 37%
  Total Cell Count: 1031 and 1115
24 h, replicate 1
  Population Apoptotic (%): 49% and 19%
  Population Fragmented Nuclei (%): 19% and 16%
  Population Healthy Nuclei (%): 39% and 65%
  Population Hoechst High Intensity Objects (%): 24% and 11%
  Population Membrane Permeable-Phenotype (%): 11% and 6%
  Population Mitotic Cells (%): 50% and 80%
  Population Normal (%): 75% and 88%
  Population Pyknosed Nuclei (%): 41% and 18%
  Population Tubulin-Different-Phenotype (%): 76% and 32%
  Total Cell Count: 506 and 516
24 h, replicate 2
  Population Fragmented Nuclei (%): 4% and 12%
  Population Healthy Nuclei (%): 85% and 83%
  Population Hoechst High Intensity Objects (%): 9% and 5%
  Population Membrane Permeable-Phenotype (%): 3% and 4%
  Population Mitotic Cells (%): 68% and 93%
  Population Normal (%): 90% and 94%
  Population Tubulin-Different-Phenotype (%): 77% and 27%
  Total Cell Count: 1011 and 1578
